According to ChEMBL document CHEMBL1949512, “RO4383596, an orally active KDR, FGFR, and PDGFR inhibitor: synthesis and biological evaluation” (Bioorg Med Chem, 2005):

Tests used:
Format in all cases: ADME, organism-based
[1] = Tmax in Wistar rat at 50 mg/kg, po; design: dose 50 mg/kg, route oral; conditions: in vivo
Procedure, shortened: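 Wistar rats, single oral dose 50 mg/kg as suspension in 2% Klucel LF, 0.1% Tween 80 in water, 5 mL/kg. Jugular catheter blood at 5, 15, 30 min and 1, 3, 6, 12, 24, 48 h; EDTA plasma, LC-MS/MS. Tmax taken from concentration–time profiles; individual-animal parameters averaged.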

[2] = AUC in C57/BL6 mouse at 100 mg/kg, po bid for 5 days; design: dose 100 mg/kg, route oral; conditions: plasma
Procedure, shortened: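 Female C57/BL6 mice were dosed orally twice daily for 5 days with a suspension in 2% Klucel LF/0.1% Tween 80 in water. Six mice per dose were split into two subgroups of three, each sampled at alternate time points. Retro-orbital blood was taken at 0, 1, 4 and 8 h post-dose into EDTA, and plasma was analysed by LC-MS/MS. Parameters come from mean concentrations; AUC0–8h by linear trapezoidal rule; Cmax and Tmax as observed.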

[3] = Half life in Wistar rat at 5 mg/kg, iv; design: dose 5 mg/kg, route intravenous; conditions: in vivo
Procedure, shortened: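 Wistar rats received one dose, either iv 5 mg/kg via femoral arterial catheter (2% DMA/10% PEG400/88% of 40% HPBCD) or po 50 mg/kg (2% Klucel LF/0.1% Tween 80). Blood came from an implanted jugular catheter, up to 24 h (iv) or 48 h (po), into EDTA. Plasma LC-MS/MS; individual non-compartmental parameters were averaged.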

- Tmax [1]: 5.3 h
- AUC at 120 h [2]: 150 µg·h/mL
- half-life [3]: 6 h
Structure (SMILES): COc1ccc(N2Cc3cnc(Nc4ccccc4)nc3N([C@@H]3CC[C@@H](O)C3)C2=O)cc1 (racemic)
